Screens (PubChem BioAssay)
TAAR1 antag: antagonists of human TAAR1; inhibition, % at 3 µM; CHO RD-HGA16 TAAR1, Fluo-8 calcium fluorescence, antagonist; AID 624466; 1.5% of 360,000 active; Q96RJ0;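 active = inhibition above a per-plate cutoff, the mean inhibition of test compounds on that plate plus 3 SD, cut at about 49% in these data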;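 also: 0% = DMSO plus EC80 beta-PEA response and 100% = DMSO alone without agonist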
Target sequence (Q96RJ0 whole entry, looked up): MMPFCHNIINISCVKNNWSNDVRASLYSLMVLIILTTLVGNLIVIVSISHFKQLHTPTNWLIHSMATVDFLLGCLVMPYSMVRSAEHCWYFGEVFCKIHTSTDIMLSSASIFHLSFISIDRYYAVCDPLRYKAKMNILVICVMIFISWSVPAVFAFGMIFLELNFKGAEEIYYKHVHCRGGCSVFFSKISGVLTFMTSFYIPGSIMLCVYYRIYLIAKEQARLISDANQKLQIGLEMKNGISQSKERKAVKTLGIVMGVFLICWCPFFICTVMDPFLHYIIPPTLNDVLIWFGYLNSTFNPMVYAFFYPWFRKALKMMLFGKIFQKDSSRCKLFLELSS
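Test system: CHO RD-HGA16 cells bearing hTAAR1 | Reagent: β-PEA, EC80 | Compound dosing: 3 µM, single point | Schedule: Dye loading 75 min at 37 °C, then 30 min room temperature | Signal: Calcium fluorescence with Fluo-8 | Evaluation: Percent inhibition of PEA-evoked calcium signal, max/basal emission ratio | Control set: DMSO-only wells and EC80 β-PEA-stimulated wells | Repeats: Singlicate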
TAAR1 agonist: agonists of human TAAR1 | CHO RD-HGA16 TAAR1, Fluo-8 calcium fluorescence; vehicle wells 0%, saturating PEA agonist 100% | Q96RJ0 | 0.99% of 360,000 active | AID 624467 | activation, % at 3 µM;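 active = activation above the mean activation of all test compounds in the run plus 3 SD, cut at about 38% in these data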
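Test system: RD-HGA16 (CHO) cells co-expressing Gα16 and hTAAR1 | Doses: Single dose, 3 µM | Schedule: 17-24 h seeding, 75 min 37 °C dye, 30 min RT | Evaluation: % activation from peak over basal fluorescence ratio, DMSO-to-PEA scaled | Technique: Kinetic Fluo-8 calcium fluorescence | Benchmarks: Low control DMSO, high control PEA (EC100)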
M1 ag: activates human CHRM1 receptor. activation, % at 3 µM. P11229. CHO-K1 hM1, Fluo-8 calcium fluorescence, agonist mode; 0% DMSO, 100% acetylcholine EC100. 0.33% of 360,000 active;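 active = activation above the run's mean compound activation plus 3 SD, cut at about 16% in these data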;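 also: peak over basal fluorescence ratio within a 140 s kinetic read after compound addition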
CHRM1 antagonist: human CHRM1 antagonism; 1.3% of 360,000 active; CHO-K1 hM1, Fluo-8 calcium fluorescence, ACh EC80 antagonist; inhibition, % at 3 µM; AID 588852; P11229;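 active = percent inhibition above its own plate's cutoff, namely the mean of that plate's compound wells plus 3 SD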;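 also: peak over basal fluorescence ratio during 140 s after agonist addition; 0% = ACh EC80 plus DMSO and 100% = DMSO alone without agonist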
M1 PAM: human CHRM1 positive allosteric modulation. CHO-K1 hM1, Fluo-8 calcium fluorescence, ACh EC20; 0% = ACh EC20, 100% = maximal ACh. P11229. 0.088% of 360,000 active. activation, % at 3 µM; in the data active = activation above about 19%, passing the limit was not always enough
TAAR1 ag conf: confirmation of human TAAR1 agonists | shares compounds with TAAR1 agonist | CHO RD-HGA16 TAAR1, Fluo-8 calcium fluorescence; scaled: DMSO 0%, maximal phenethylamine 100% | activation, % at 3 µM | 82% of 2,400 active | AID 651783;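 active = activation above a cutoff set at the run's mean compound activation plus 3 SD, cut at about 39% in these data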
Ga16 nonsel ag: nonselective agonist in parental cells, TAAR1 agonist counter-screen | shares compounds with TAAR1 agonist | CHO-Ga16 parental, Fluo-8 calcium fluorescence; normalized to maximal ATP response, DMSO zero | activation, % at 3 µM | 50% of 2,400 active;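 active = activation above the run cutoff, the mean activation over all tested wells plus 3 SD, cut at about 12% in these data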;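 also: 0% = DMSO wells and 100% = maximal ATP response on the peak over basal ratio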
TAAR1 desens: TAAR1 response desensitization, agonist counter-screen; shares compounds with TAAR1 agonist; CHO RD-HGA16 hTAAR1, Fluo-8 calcium, beta-PEA response inhibition; inhibition, % at 3 µM; 46% of 2,400 active; AID 651951;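 active = inhibition above the run cutoff, the mean inhibition of all test compounds plus 3 SD, cut at about 49% in these data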;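 also: beta-PEA stimulus applied at its EC80; loss of beta-PEA calcium signal after compound pretreatment read as receptor desensitization; 0% = DMSO with beta-PEA at EC80 and 100% = DMSO alone without agonist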
Ga16 nonsel ant: nonselective Ga16 antagonism, counter-screen | CHO-Ga16 ATP-induced calcium, Fluo-8 fluorescence | inhibition, % at 3 µM | AID 651952 | 39% of 2,400 active | shares compounds with TAAR1 agonist;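 active = inhibition above the plate's mean compound inhibition plus 3 SD, computed per plate, cut at about 22% in these data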;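 also: 0% = EC80 ATP with DMSO and 100% = DMSO wells without ATP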
* marks the source's active call; other numbers are inactive results; nt = no result given; ! = not active in a repeat. In the library only some 3.4% were active in any assay of this set; here they are far more common.

SMILES	TAAR1 antag	TAAR1 agonist	M1 ag	CHRM1 antagonist	M1 PAM	TAAR1 ag conf	Ga16 nonsel ag	TAAR1 desens	Ga16 nonsel ant
CC(C)c1ccc(NC(=O)CCNC(=O)Cn2cnc3ccccc3c2=O)cc1	5	-1	-3	-18	13	nt	nt	nt	nt
Cc1ccccc1CN1C(=O)c2ccccc2C1c1nnnn1-c1ccc2c(c1)OCCO2 (stereo unspecified)	-9	7	nt	nt	nt	nt	nt	nt	nt
Cc1ccc2ccccc2c1C(O)c1ncc(-c2ccccc2)[nH]1 (stereo unspecified)	0	10	-1	-7	2	nt	nt	nt	nt
O=C(COC(=O)CCC1CCCC1)Nc1ccc(Cl)cn1	24	46*	-2	16	-8	1	0	9	15
CCOc1ccc(-c2c(C(=O)N/N=C/c3cccs3)nnn2-c2nonc2N)cc1	21	96*	11	3	3	127*	80*	60*	32*
Nc1nc(N)c2cc(CNc3ccc(Cl)c(Cl)c3)ccc2n1	53*	64*	-2	3	-1	80*	42*	74*	66*
O=C(NCCc1ccccc1)Nc1ccc(Cl)cc1	37	47*	-4	6	-4	46*	21*	42	28*
Cc1ccc(S(=O)(=O)n2nc(OC(=O)c3cccc(F)c3)cc2N)cc1	9	103*	-4	-3	4	56*	38*	26	15
CC#CCN(Cc1ccco1)C(=O)C1CCC(=O)N(CCc2cccc(F)c2)C1 (stereo unspecified)	-1	1	-7	13	-8	nt	nt	nt	nt
CCN(CC)CCNC(=O)c1ccc(Cl)c(S(=O)(=O)Nc2ccc(Cl)cc2)c1	39	70*!	-7	-3	0	4	1	9	4
CN(CCC#N)c1ccc(/C=C(\C#N)c2ccccn2)cc1	19	86*	-4	4	2	3	5	8	10
COc1cccc(-c2cnc3c(NC(C)=O)cc(-c4ccncc4)cn23)c1	-6	-3	-7	-3	7	nt	nt	nt	nt
CC(C)(C)c1ccc(C(=O)NNC(=S)NC(=O)c2cccnc2)cc1	35	86*	7	-6	8	49*	47*	38	28*
COC(=O)[C@]12C[C@H](CC(=O)N3CCC(c4ccccc4)CC3)C(=O)N(Cc3ccccc3)C1=C[C@H](C(C)C)O[C@@H]2C1CC1	-31	0	nt	nt	nt	nt	nt	nt	nt
Cn1c(=O)cc(NCCc2ccccc2)[nH]c1=O	17	69*	2	-4	4	74*	1	45	7
NC(c1ccccc1)c1csc(Nc2ccc(C(=O)c3ccccc3)cc2)n1 (stereo unspecified)	32	30	6	-3	2	nt	nt	nt	nt
COc1ccccc1C(=O)NC1CCCCN(C)C1=O (stereo unspecified)	4	0	nt	nt	nt	nt	nt	nt	nt
O=C(C(=O)N1CCC(CNS(=O)(=O)c2cccc3ccccc23)CC1)c1cccs1	16	6	nt	nt	nt	nt	nt	nt	nt
CCCOc1ccc(OCCOCCN2CCc3ccccc3C2)cc1	43	102*	-5	10	-13	77*	1	64*	2
Cc1cccc(N2C(=O)C(O)=C(C(=O)c3cccs3)C2c2ccc(C(C)C)cc2)n1 (stereo unspecified)	26	69*	21*	-2	2	80*	67*	51*	33*
CCOC(=O)c1c(C)[nH]c(C(=O)CN2C(=O)NC(CC)(c3ccccc3)C2=O)c1C (stereo unspecified)	20	53*	6	12	-3	34	12*	20	10
COc1cc(OC)cc(C2=Cc3ccc(OC)cc3C(CC(C)=O)N2c2ccc(-c3cccs3)cc2)c1 (stereo unspecified)	-1	0	nt	nt	nt	nt	nt	nt	nt
CCCCc1cc(O)c(CCCC)c(O)c1	102*	113*	55*	51*	-16	130*	95*	106*	92*
COc1cccc(C(O)c2nc(/C=C/c3ccccc3)cs2)c1 (stereo unspecified)	7	2	0	-13	13	nt	nt	nt	nt
CCN1CCN(c2ccc(NC(=O)CCc3c(C)nc4c(-c5ccccc5)c(C)nn4c3C)cc2)CC1	nt	nt	-11	37*	-24	nt	8	nt	6
SMILES	TAAR1 antag	TAAR1 agonist	M1 ag	CHRM1 antagonist	M1 PAM	TAAR1 ag conf	Ga16 nonsel ag	TAAR1 desens	Ga16 nonsel ant
COc1cc2c(-c3ccc(O)cc3)nc3c(c(C)nn3-c3ccccc3)c2cc1OC	50*	40*	-2	-3	6	22	14*	49*	38*
O=C(CC1c2ccccc2C=C(c2ccsc2)N1c1ccc(-c2cccnc2)cc1)C1CC1 (stereo unspecified)	-22	2	nt	nt	nt	nt	nt	nt	nt
O=C1NC[C@@H](CCCCN2C[C@H](Cc3ccc(O)cc3)N(CCc3ccccc3)C(=O)C2=O)N(CCC2CCCCC2)C1=O	-15	2	nt	nt	nt	nt	nt	nt	nt
Cc1cc(C)nc(OC(C(=O)O)C(OCc2ccccc2)(c2ccccc2)c2ccccc2)n1 (stereo unspecified)	2	113*	-2	-21	13	136*	58*	9	-7
N#C/C(=C/c1ccc(N2CCCCC2)o1)C(=O)Nc1ccc2ccccc2c1	107*	268*	240*	87*	-32	199*	223*	93*	95*
O=C1Cc2ccccc2C(=O)N1	-5	4	nt	nt	nt	nt	nt	nt	nt
Cc1ccc(S(=O)(=O)Nc2ccc(NC(=O)c3c(F)c(F)c(F)c(F)c3F)cc2)cc1	66*	117*	24*	22	-4	115*	71*	100*	67*
CCCN1C(=O)S/C(=C\c2ccc(N3CCOCC3)o2)C1=O	40	56*	-2	6	-1	60*	53*	45	44*
CCOC(=O)c1cn(Cc2ccccc2)c(C(=O)OC(C)(C)C)c1O	68*	82*	15	17	-21	73*	56*	70*	57*
